Laboratory results: ChEMBL document CHEMBL4622984, “Structure-Based Design of a Bromodomain and Extraterminal Domain (BET) Inhibitor Selective for the N-Terminal Bromodomains That Retains an Anti-inflammatory and Antiproliferative Phenotype” (J Med Chem, 2020)

Experiments:
[1] = biological target: Bromodomain-containing protein 4 (Homo sapiens, UniProt O60885, Y97A); test: Displacement of Alexa Fluor 647 labelled I-BET762 from N-terminal His6-tagged human BRD4 BD2 (1 to 477 residues)/BD1 Y97A mutant expressed in Escherichia coli after 1 hr by TR-FRET assay
[2] = biological target: Bromodomain-containing protein 4 (Homo sapiens, UniProt O60885, Y390A); test: Displacement of Alexa Fluor 647 labelled I-BET762 from N-terminal His6-tagged human BRD4 BD1 (1 to 477 residues)/BD2 Y390A mutant expressed in Escherichia coli after 1 hr by TR-FRET assay
[3] = biological target: Bromodomain-containing protein 2 (Homo sapiens, UniProt P25440, Y113A); test: Displacement of Alexa Fluor 647 labelled I-BET762 from N-terminal His6-tagged human BRD2 BD2 (1 to 473 residues)/BD1 Y113A mutant expressed in Escherichia coli after 1 hr by TR-FRET assay
Sequence of Bromodomain-containing protein 2 (Homo sapiens, UniProt P25440, Y113A) (P25440 whole entry Y113A, the tested form may be a part): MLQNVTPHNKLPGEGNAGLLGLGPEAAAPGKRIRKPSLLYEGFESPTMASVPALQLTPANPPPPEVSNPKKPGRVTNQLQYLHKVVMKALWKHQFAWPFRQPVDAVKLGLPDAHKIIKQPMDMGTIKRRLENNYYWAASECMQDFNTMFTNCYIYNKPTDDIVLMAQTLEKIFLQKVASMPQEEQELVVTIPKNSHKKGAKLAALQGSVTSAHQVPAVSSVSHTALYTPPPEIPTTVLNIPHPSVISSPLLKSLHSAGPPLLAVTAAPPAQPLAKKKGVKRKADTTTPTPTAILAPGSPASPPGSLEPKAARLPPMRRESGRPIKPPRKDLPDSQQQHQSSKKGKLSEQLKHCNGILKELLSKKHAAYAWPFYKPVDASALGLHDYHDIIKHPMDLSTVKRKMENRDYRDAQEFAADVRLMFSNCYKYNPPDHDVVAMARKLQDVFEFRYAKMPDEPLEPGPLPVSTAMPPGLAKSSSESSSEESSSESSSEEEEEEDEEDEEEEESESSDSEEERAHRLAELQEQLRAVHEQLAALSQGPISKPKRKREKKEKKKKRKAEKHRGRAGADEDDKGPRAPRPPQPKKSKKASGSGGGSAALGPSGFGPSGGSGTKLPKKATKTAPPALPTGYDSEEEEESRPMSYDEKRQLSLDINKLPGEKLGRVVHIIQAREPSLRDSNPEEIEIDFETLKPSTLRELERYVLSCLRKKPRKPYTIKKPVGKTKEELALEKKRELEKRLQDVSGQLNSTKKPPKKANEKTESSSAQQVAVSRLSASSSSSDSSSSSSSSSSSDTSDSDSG

Homo sapiens [4] = species: Homo sapiens; test: Selectivity index, difference between pIC50 for N-terminal His6-tagged human BRDT BD1 (1 to 397 residues)/ BD2 Y309A mutant expressed in Escherichia coli to pIC50 for N-terminal His6-tagged human BRDT BD2 (1 to 397 residues)/BD1 Y66A mutant expressed in Escherichia coli
[5] = biological target: Bromodomain-containing protein 3 (Homo sapiens, UniProt Q15059, Y348A); test: Displacement of Alexa Fluor 647 labelled I-BET762 from N-terminal His6-tagged human BRD3 BD1 (1 to 435 residues)/BD2 Y348A mutant expressed in Escherichia coli after 1 hr by TR-FRET assay
Sequence of Bromodomain-containing protein 3 (Homo sapiens, UniProt Q15059, Y348A) (Q15059 2-726 Y348A limits assumed): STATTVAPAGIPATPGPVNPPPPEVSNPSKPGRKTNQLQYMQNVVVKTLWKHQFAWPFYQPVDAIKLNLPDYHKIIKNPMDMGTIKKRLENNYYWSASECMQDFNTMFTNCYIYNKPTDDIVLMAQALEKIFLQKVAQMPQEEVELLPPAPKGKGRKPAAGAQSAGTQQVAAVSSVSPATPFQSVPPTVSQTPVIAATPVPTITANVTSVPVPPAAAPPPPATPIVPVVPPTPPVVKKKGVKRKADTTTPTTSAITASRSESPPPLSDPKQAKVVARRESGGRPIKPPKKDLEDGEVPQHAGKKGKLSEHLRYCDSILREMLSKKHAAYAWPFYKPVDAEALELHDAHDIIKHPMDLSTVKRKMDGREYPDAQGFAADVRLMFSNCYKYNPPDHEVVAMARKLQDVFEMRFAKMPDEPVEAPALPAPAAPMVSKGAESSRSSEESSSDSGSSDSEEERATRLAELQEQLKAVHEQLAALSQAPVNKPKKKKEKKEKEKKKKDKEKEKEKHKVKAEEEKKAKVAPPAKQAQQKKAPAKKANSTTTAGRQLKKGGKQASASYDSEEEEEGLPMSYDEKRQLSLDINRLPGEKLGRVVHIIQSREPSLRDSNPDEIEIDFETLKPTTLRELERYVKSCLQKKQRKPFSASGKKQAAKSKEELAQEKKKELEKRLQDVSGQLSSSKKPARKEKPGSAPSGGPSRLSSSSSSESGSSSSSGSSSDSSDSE

[6] = biological target: Bromodomain-containing protein 2 (Homo sapiens, UniProt P25440, Y386A); test: Displacement of Alexa Fluor 647 labelled I-BET762 from N-terminal His6-tagged human BRD2 BD1 (1 to 473 residues)/BD2 Y386A mutant expressed in Escherichia coli after 1 hr by TR-FRET assay
Sequence of Bromodomain-containing protein 2 (Homo sapiens, UniProt P25440, Y386A) (P25440 whole entry Y386A, the tested form may be a part): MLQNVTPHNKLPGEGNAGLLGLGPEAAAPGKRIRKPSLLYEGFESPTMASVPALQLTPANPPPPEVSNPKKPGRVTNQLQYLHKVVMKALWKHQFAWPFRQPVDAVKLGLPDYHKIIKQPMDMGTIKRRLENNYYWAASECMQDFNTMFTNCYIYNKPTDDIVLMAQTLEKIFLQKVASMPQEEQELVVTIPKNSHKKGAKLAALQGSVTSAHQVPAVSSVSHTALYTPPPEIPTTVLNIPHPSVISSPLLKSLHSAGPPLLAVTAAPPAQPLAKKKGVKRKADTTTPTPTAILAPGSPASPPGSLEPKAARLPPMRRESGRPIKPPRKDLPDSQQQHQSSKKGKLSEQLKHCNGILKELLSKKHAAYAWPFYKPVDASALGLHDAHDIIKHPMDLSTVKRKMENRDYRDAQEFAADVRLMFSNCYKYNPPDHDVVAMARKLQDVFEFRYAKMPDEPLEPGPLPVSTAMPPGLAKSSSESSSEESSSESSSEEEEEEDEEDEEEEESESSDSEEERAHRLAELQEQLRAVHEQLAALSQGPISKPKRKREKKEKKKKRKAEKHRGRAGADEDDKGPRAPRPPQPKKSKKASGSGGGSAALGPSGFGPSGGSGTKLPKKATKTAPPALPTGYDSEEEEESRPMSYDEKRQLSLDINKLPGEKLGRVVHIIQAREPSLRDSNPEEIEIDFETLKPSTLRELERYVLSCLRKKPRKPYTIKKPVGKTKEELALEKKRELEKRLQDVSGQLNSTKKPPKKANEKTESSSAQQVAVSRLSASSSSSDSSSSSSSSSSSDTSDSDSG

[7] = biological target: Bromodomain testis-specific protein (Homo sapiens, UniProt Q58F21, Y66A); test: Displacement of Alexa Fluor 647 labelled I-BET762 from N-terminal His6-tagged human BRDT BD2 (1 to 397 residues)/BD1 Y66A mutant expressed in Escherichia coli after 1 hr by TR-FRET assay
[8] = biological target: Bromodomain testis-specific protein (Homo sapiens, UniProt Q58F21, Y309A); test: Displacement of Alexa Fluor 647 labelled I-BET762 from N-terminal His6-tagged human BRDT BD1 (1 to 397 residues)/BD2 Y309A mutant expressed in Escherichia coli after 1 hr by TR-FRET assay
Homo sapiens [9] = species: Homo sapiens; test: Selectivity index, difference between pIC50 for N-terminal His6-tagged human BRD3 BD1 (1 to 435 residues)/BD2 Y348A mutant expressed in Escherichia coli to pIC50 for N-terminal His6-tagged human BRD3 BD2 (1 to 435 residues)/BD1 Y73A mutant expressed in Escherichia coli
Homo sapiens [10] = species: Homo sapiens; test: Selectivity index, difference between pIC50 for N-terminal His6-tagged human BRD2 BD1 (1 to 473 residues)/ BD2 Y386A mutant expressed in Escherichia coli to pIC50 for N-terminal His6-tagged human BRD2 BD2 (1 to 473 residues)/BD1 Y113A mutant expressed in Escherichia coli
[11] = biological target: Bromodomain-containing protein 3 (Homo sapiens, UniProt Q15059, Y73A); test: Displacement of Alexa Fluor 647 labelled I-BET762 from N-terminal His6-tagged human BRD3 BD2 (1 to 435 residues)/BD1 Y73A mutant expressed in Escherichia coli after 1 hr by TR-FRET assay
Sequence of Bromodomain-containing protein 3 (Homo sapiens, UniProt Q15059, Y73A) (Q15059 2-726 Y73A limits assumed): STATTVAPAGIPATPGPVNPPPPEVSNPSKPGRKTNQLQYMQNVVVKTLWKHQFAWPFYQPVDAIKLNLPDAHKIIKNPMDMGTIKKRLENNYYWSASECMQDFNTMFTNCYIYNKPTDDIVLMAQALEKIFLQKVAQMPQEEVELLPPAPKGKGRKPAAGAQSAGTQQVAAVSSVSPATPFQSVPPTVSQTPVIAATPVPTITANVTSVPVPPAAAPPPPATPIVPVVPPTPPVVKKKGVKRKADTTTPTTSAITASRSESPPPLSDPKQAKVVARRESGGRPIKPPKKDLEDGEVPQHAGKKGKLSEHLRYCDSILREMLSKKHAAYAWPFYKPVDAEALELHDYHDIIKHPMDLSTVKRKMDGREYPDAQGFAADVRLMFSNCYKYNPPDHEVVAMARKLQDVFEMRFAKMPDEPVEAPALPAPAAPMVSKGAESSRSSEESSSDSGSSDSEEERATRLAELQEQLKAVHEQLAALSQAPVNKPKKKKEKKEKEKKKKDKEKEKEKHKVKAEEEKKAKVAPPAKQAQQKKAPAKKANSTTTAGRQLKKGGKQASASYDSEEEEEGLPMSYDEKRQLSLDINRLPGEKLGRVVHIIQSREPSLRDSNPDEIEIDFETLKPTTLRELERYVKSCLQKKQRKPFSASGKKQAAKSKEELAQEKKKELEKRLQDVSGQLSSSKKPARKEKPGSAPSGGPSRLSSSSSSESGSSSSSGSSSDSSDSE
Method in brief: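 Single-mutant tandem bromodomain constructs (Tyr→Ala in the other domain), N-terminal 6His, expressed in E. coli. Compounds were titrated from 10 mM DMSO stocks. Protein at 10 nM in 50 mM HEPES, 50 mM NaCl, 1 mM CHAPS, pH 7.4 with Alexa Fluor 647–I-BET762 tracer at 50 nM (200 nM for BRDT Y66A). Plates were equilibrated 1 h at rt in the dark, then 1.5 nM Eu-anti-6His was added.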

[12] = biological target: T1, Bromodomain-containing protein 2 (Homo sapiens, UniProt P25440); test: Binding affinity to BRD2 BD2 (unknown origin) by isothermal titration calorimetric method
T1 sequence (P25440 whole entry): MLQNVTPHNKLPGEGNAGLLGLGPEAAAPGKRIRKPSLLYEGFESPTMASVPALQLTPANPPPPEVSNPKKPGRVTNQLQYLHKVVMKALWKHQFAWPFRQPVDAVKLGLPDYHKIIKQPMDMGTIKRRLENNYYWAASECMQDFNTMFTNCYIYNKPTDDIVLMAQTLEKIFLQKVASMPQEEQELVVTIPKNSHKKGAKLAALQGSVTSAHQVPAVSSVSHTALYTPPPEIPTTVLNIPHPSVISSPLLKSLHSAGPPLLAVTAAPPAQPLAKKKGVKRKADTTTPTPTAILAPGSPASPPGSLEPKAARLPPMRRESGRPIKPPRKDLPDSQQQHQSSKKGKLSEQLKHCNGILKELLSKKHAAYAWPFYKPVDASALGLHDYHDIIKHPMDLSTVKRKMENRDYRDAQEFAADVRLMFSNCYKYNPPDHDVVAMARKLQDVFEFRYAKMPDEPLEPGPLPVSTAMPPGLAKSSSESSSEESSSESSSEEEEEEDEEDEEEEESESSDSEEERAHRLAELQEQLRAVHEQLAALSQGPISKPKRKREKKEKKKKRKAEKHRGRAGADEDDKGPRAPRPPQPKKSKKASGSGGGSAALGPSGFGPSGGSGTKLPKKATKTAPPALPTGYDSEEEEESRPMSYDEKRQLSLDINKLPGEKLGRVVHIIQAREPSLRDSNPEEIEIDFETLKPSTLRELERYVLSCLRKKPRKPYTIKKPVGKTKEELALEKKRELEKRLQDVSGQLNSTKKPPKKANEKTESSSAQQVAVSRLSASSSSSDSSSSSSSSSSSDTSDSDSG

[13] = biological target: T1, Bromodomain-containing protein 2; test: Binding affinity to BRD2 BD1 (unknown origin) by isothermal titration calorimetric method
[14] = biological target: T2, Bromodomain-containing protein 3 (Homo sapiens, UniProt Q15059); test: Binding affinity to BRD3 BD2 (unknown origin) by isothermal titration calorimetric method
T2 sequence (Q15059 whole entry): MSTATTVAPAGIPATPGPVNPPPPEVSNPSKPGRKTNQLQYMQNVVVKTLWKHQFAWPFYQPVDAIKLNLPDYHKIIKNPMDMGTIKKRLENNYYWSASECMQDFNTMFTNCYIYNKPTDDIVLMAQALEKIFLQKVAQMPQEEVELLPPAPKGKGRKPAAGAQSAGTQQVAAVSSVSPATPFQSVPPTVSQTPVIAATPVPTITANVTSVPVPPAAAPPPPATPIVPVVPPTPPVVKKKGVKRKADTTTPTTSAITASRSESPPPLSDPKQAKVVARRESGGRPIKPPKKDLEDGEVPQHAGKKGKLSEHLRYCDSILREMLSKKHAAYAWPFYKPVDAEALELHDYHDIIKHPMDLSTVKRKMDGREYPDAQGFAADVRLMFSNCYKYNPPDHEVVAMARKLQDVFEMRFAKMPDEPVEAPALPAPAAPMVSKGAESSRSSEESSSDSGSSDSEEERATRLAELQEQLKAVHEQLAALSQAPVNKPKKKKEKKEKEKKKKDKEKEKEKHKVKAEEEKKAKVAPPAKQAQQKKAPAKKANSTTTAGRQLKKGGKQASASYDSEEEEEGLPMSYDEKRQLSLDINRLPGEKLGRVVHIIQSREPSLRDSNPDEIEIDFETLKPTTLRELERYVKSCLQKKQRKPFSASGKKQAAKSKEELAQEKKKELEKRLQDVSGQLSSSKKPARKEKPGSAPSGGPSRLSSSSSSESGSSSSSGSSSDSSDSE

[15] = biological target: T2, Bromodomain-containing protein 3; test: Binding affinity to BRD3 BD1 (unknown origin) by isothermal titration calorimetric method
[16] = Cmax in CD1 mouse at 10 mg/kg, ip measured up to 12 hrs by reverse-phase LC-MS/MS analysis; type: ADME, organism-based; design: dose 10 mg/kg, route intraperitoneal; conditions: in vivo
Method in brief: (§1)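 Three male CD1 mice (30–33 g) given a single ip dose of 10 mg/kg, formulated at 2 mg/mL in 10% Kleptose in saline at pH 5 and dosed at 5 mL/kg. Serial tail-vein blood (ca. 20 µL) was taken up to 12 h, with a terminal cardiac sample at 24 h. Blood was diluted 1:1 with water, extracted by acetonitrile protein precipitation with internal standard, and quantified by reverse-phase LC-MS/MS (positive ion) against standards in control blood. Values are mean of n = 3.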

[17] = Elimination half life in CD1 mouse at 10 mg/kg, ip measured up to 7 hrs by reverse-phase LC-MS/MS analysis; type: ADME, organism-based; conditions: in vivo, read-out: beta t1/2 (converted); method in brief: as §1
MV4-11 = test: Growth inhibition of human MV4-11 cells incubated for 72 hrs by Cell-titre glo assay; type: functional, cell-based; conditions: MV4-11, 72 h
[18] = Tmax in CD1 mouse at 10 mg/kg, ip measured up to 12 hrs by reverse-phase LC-MS/MS analysis; type: ADME, organism-based; conditions: in vivo; method in brief: as §1
Blood [19] = test: Antiinflammatory activity in human whole blood assessed as reduction in LPS-induced IL-6 production preincubated for 30 mins followed by LPS challenge and measured after overnight incubation by mesoscale assay; type: functional, tissue-based
[20] = Terminal half life in CD1 mouse at 10 mg/kg, ip measured after 7 to 24 hrs by reverse-phase LC-MS/MS analysis; type: ADME, organism-based; conditions: in vivo, read-out: beta t1/2 (converted); method in brief: as §1
[21] = AUCinfinity in CD1 mouse at 10 mg/kg, ip measured up to 12 hrs by reverse-phase LC-MS/MS analysis; type: ADME, organism-based; design: dose 10 mg/kg, time infinity, route intraperitoneal; conditions: in vivo; method in brief: as §1
[22] = Unbound fraction in CD1 mouse blood at 200 to 1000 ng/ml incubated for 4 hrs by LC-MS/MS-based rapid equilibrium dialysis method; type: ADME, tissue-based
Blood [23] = test: Antiinflammatory activity in human whole blood assessed as reduction in LPS-induced MCP1 production preincubated for 30 mins followed by LPS challenge and measured after overnight incubation by mesoscale assay; type: functional, tissue-based
PBMC [24] = test: Antiinflammatory activity in human PBMC assessed as reduction in LPS-induced IL-6 production incubated for 18 to 24 hrs by mesoscale assay; type: functional, cell-based
PBMC [25] = test: Antiinflammatory activity in human PBMC assessed as reduction in LPS-induced MCP1 production incubated for 18 to 24 hrs by mesoscale assay; type: functional, cell-based

| Structure (SMILES) | IC50 [1] [nM] | IC50 [2] [nM] | other results |
| --- | --- | --- | --- |
| Cc1noc(C)c1-c1cc2ncc3c(c2cc1OCCCO)n(C(C)c1ccccn1)c(=O)n3C (stereo unspecified) | 6310 | 501 |  |
| CC(=O)NCCCOc1cc2c(cc1-c1c(C)noc1C)ncc1c2n(C(C)c2ccccn2)c(=O)n1C (stereo unspecified) | 3160 | 794 |  |
| Cc1noc(C)c1-c1cc2ncc3c(c2cc1C(=O)O)n(C(C)c1ccccn1)c(=O)n3C (stereo unspecified) | > 50100 | 12600 |  |
| Cc1noc(C)c1-c1cc2ncc3c(c2cc1OCCN(C)C)n([C@H](C)c1ccccn1)c(=O)n3C | > 50100 | 2000 |  |
| Cc1noc(C)c1-c1cc2ncc3c(c2cc1O[C@H]1C[C@@H](N)C1)n(C(C)c1ccccn1)c(=O)n3C (stereo partly specified) | 10000 | 251 |  |
| Cc1noc(C)c1-c1cc2ncc3c(c2cc1O[C@H]1C[C@H](N)C1)n(C(C)c1ccccn1)c(=O)n3C (stereo partly specified) | 3160 | 79.4 |  |
| Cc1noc(C)c1-c1cc2ncc3c(c2cc1CC(=O)O)n(C(C)c1ccccn1)c(=O)n3C (stereo unspecified) | > 50100 | > 50100 |  |
| Cc1noc(C)c1-c1cc2ncc3c(c2cc1O[C@H]1CCNC1)n(C(C)c1ccccn1)c(=O)n3C (mixture of isomers) | > 50100 | 6310 |  |
| COCc1nc2cnc3cc(-c4c(C)noc4C)c(OC)cc3c2n1[C@H](C)c1ccccc1 | 39.8 | 10 | IC50 [3]: 39.8 nM; Selectivity Index (Homo sapiens [4]): 13; IC50 [5]: 10 nM; IC50 [6]: 12.6 nM; IC50 [7]: 316 nM; IC50 [8]: 25.1 nM; Selectivity Index (Homo sapiens [9]): 1.6; Selectivity Index (Homo sapiens [10]): 3.2; IC50 [11]: 15.8 nM |
| CNCCCOc1cc2c(cc1-c1c(C)noc1C)ncc1c2n(C(C)c2ccccn2)c(=O)n1C (stereo unspecified) | 25100 | 1000 |  |
| CC(=O)NCCCCn1c2c(c3ccccc31)C(=O)NCC2 |  |  | Kd [12]: > 300000 nM; Kd [13]: 3300 to 8600 nM; Kd [14]: > 300000 nM; Kd [15]: 3300 to 8600 nM |
| Cc1noc(C)c1-c1cc2ncc3c(c2cc1OC[C@H]1CCNC1)n(C(C)c1ccccn1)c(=O)n3C (mixture of isomers) | 25100 | 501 |  |
| Cc1noc(C)c1-c1cc2ncc3c(c2cc1OCC1CCNCC1)n(C(C)c1ccccn1)c(=O)n3C (stereo unspecified) | 39800 | 794 |  |
| COCc1nc2cnc3cc(-c4c(C)noc4C)c(OC[C@H]4CCNC4)cc3c2n1[C@H](C)c1ccccc1 [GSK778] |  |  | IC50 [3]: 3160 nM; Cmax [16]: 2400 nM; half-life [17]: 54 min; IC50 [6]: 79.4 nM; IC50 (MV4-11): 100 nM; Tmax [18]: 15 to 30 min; IC50 (Blood [19]): 251 nM; half-life [20]: 492 min; AUC(0-inf) [21]: 3.34 µM·h; IC50 [11]: 1000 nM; fraction unbound at 4 h [22]: 0.08 |
| COc1cc2c(cc1-c1c(C)noc1C)ncc1c2n([C@H](C)c2ccccn2)c(=O)n1C | 501 | 50.1 |  |
| Cc1noc(C)c1-c1cc2ncc3c(c2cc1OCCCN(C)C)n([C@H](C)c1ccccn1)c(=O)n3C | > 50100 | 1000 |  |
| Cc1noc(C)c1-c1cc2ncc3c(c2cc1O[C@@H]1CCNC1)n([C@H](C)c1ccccn1)c(=O)n3C | 50100 | 1260 |  |
| Cc1noc(C)c1-c1cc2ncc3c(c2cc1OCC(=O)O)n([C@H](C)c1ccccn1)c(=O)n3C | 12600 | 2000 |  |
| Cc1noc(C)c1-c1cc2ncc3c(c2cc1OCCCN)n(C(C)c1ccccn1)c(=O)n3C (stereo unspecified) | 15800 | 631 |  |
| COc1cc2c(cc1-c1c(C)noc1C)ncc1[nH]c(=O)n([C@H](C)c3ccccn3)c12 |  |  | IC50 (Blood [23]): 200 nM; IC50 (PBMC [24]): 126 nM; IC50 [5]: 31.6 nM; IC50 (PBMC [25]): 39.8 nM; IC50 (MV4-11): 100 nM; IC50 [7]: 1580 nM; IC50 [8]: 126 nM; IC50 (Blood [19]): 1000 nM; IC50 [11]: 79.4 nM |
| Cc1noc(C)c1-c1cc2ncc3c(c2cc1OCCN)n(C(C)c1ccccn1)c(=O)n3C (stereo unspecified) | 31600 | 1260 |  |
| COc1ccc2c(c1)C(c1ccc(Cl)cc1)=N[C@@H](NC(=O)OCc1ccccc1)c1nnc(C)n1-2 |  |  | IC50 (Blood [23]): 200 nM; IC50 (PBMC [24]): 316 nM; IC50 (PBMC [25]): 50.1 nM; IC50 (MV4-11): 200 nM; IC50 (Blood [19]): 1580 nM |
| Cc1noc(C)c1-c1cc2ncc3c(c2cc1OC[C@@H]1CCNC1)n(C(C)c1ccccn1)c(=O)n3C (mixture of isomers) | 31600 | 794 |  |
